Results collected from several papers.
Protocols differ between the studies behind these lines.
Cell line: A549
Effect on: cell growth or viability

Structure (SMILES) | test | setting | IC50
CCCCn1cnc2ccc(-c3ccc(NC(=O)C4CCC4)nc3)cc2c1=O | CCK-8 | 72 h | 3.93 µM
OC1CCN(c2ccc(/C=N/NC(=S)NCCc3ccccc3)cc2)CC1 | MTT | 24 h | 1.33 µM
Cc1cc(C)cc(NC(=O)Nc2nc3cc(-c4ccc5ncn(Cc6ccccc6)c(=O)c5c4)ccc3s2)c1 | MTT | 72 h | > 20 µM
O=c1[nH]cc(F)c(=O)[nH]1 | MTT | 48 h | 42.5 µM
COc1cccc2c1C(=O)c1c(O)c3c(c(O)c1C2=O)C[C@@](O)(C(=O)CO)C[C@@H]3O[C@H]1C[C@H](N)[C@H](O)[C@H](C)O1 | MTT | – | 0.307 µM
COc1ccc(C(=O)Nc2nc3cc(-c4ccc5ncn(Cc6ccccc6)c(=O)c5c4)ccc3s2)cc1 | MTT | 72 h | > 20 µM
COc1ccc(NC(=S)N/N=C/c2cccc3cc4ccccc4nc23)cc1 | MTT | 48 h | 17.8 µM
COc1ccc(CNc2ccc(C(=O)O)cc2)cc1OC | resazurin | 72 h | > 100 µM
CCCC(=O)Nc1ccc(-c2ccc3ncn(Cc4ccc(C)cc4)c(=O)c3c2)cn1 | CCK-8 | 72 h | > 10 µM
C/C(=N\C(=N)/N=C(\C)c1c(O)c2ccccc2oc1=O)c1c(O)c2ccccc2oc1=O | MTT | 48 h | 66 µM
O=C(O)c1ccc(NCc2ccccc2)cc1 | resazurin | 72 h | > 100 µM
CC(C)NC(=O)Nc1nc2cc(-c3ccc4ncn(Cc5ccccc5)c(=O)c4c3)ccc2s1 | MTT | 72 h | > 20 µM
O=C(Nc1ccc(-c2ccc3ncn(Cc4ccccc4)c(=O)c3c2)cn1)c1ccc(F)cc1 | CCK-8 | 72 h | > 10 µM
CC1CCC(C(C)C)C(OC2=C(Cl)C(=O)c3ccccc3C2=O)C1 (centres unmarked) | MTT | 24 h | > 50 µg/mL
O=C(Nc1ccc(F)cc1)Nc1nc2cc(-c3ccc4ncn(CCN5CCOCC5)c(=O)c4c3)ccc2s1 | MTT | 72 h | 2.51 µM
CCCCn1cnc2ccc(-c3ccc(NC(=O)C4CCCC4)nc3)cc2c1=O | CCK-8 | 72 h | 4.58 µM
NS(=O)(=O)c1ccc(-n2nc(C(=O)NN=Cc3ccccc3O)cc2-c2ccccc2)cc1 | fluorescence | 48 h | 9.25 µM
NNc1nc2ccc(Br)cc2c(=O)n1-c1ccc(Cl)cc1 | MTT | 48 h | 79.2 µM
C(=N\Nc1cc(N/N=C/c2cccc3cccnc23)ncn1)/c1cccc2cccnc12 | MTT | 48 h | 14.8 µM
CCCCn1cnc2ccc(-c3ccc(NC(=O)CCC)nc3)cc2c1=O | CCK-8 | 72 h | 3.19 µM
O=C(C=Cc1cccs1)c1ccc(OCCCOc2ccc(C(=O)C=Cc3cccs3)cc2)cc1 | MTT | 48 h | 115 µM
CCCCC(=O)Nc1ccc(-c2ccc3ncn(CCCF)c(=O)c3c2)cn1 | CCK-8 | 72 h | 1.79 µM
OC1CCN(c2ccc(/C=N/NC(=S)NCc3ccc(Cl)cc3)cc2)CC1 | MTT | 24 h | 1.46 µM
